# The sample as a whole holds a higher share of hits than the screen did.
# Diaphorase inh: diaphorase inhibitors and chemical oxidizers, primary screen, counter-screen for diaphorase-coupled primary assays, biochemical, uHTS, resorufin fluorescence | diaphorase resazurin-to-resorufin fluorescence, NADH, 16 min; bacterial (C. kluyveri) enzyme, not human | inhibition, % at 20 µM | 190,000 compounds, 0.69% hits | AID 1217, 2008;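 active = primary screen inhibition at 20 µM above a set limit, cut at about 50% in these data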;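 note: plate controls were DMSO with full reaction for no effect and wells lacking NADH for full effect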
#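 Detection: fluorescence of resorufin formed from resazurin, Ex 544/Em 590 nm; test system: Clostridium kluyveri diaphorase enzyme; amount: 0.14 U/mL diaphorase, enzyme working solution; times: 16-min room-temperature incubation before reading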
# G6PDH CS: L. mesenteroides G6PDH inhibitors, counter-screen for G6PDH-coupled screening assays, biochemical, Leuconostoc mesenteroides enzyme; Purified L. mesenteroides G6PDH, diaphorase/resazurin coupled fluorescence, 45 min; inhibition, % at 5 µM; glucose-6-phosphate dehydrogenase [Leuconostoc mesenteroides]; 200,000 compounds, 0.12% hits
# DTT redox prof: compounds producing H2O2 with reducing agent – biochemical, NIH compound library profiling, artefact control for MLSCN library redox annotation, primary screen. DTT-dependent redox cycling H2O2, phenol red/HRP absorbance; 100% = 100 µM peroxide control, 0% = buffer. AID 878, 2007. 200,000 compounds, 0.03% hits. activation, % at 10 µM;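 active = activation of at least 50% relative to the plate's high and low controls in the primary single-dose screen; inactive = activation below 50%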;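 note: compound incubated with DTT at 0.8 mM final as the reducing agent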
# Diaph act CS: compounds boosting diaphorase resazurin reduction – biochemical, uHTS, resorufin fluorescence, counter-screen for diaphorase-coupled primary assays, primary screen; Diaphorase/resazurin coupled assay, 16 min; stronger effect = higher value; 1 = vehicle wells, 0 = NADH-free wells; activation factor at 20 µM; 190,000 compounds, 0.005% hits; AID 1229, 2008;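 active = diaphorase activity raised at least twofold by the compound at 20 µM; inactive = activation factor below 2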
#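 Assay system: bacterial diaphorase enzyme (C. kluyveri) / Input: enzyme 0.07 U/mL final / Medium: 50 mM HEPES pH 7.4 with 4.542 mM MgCl2, 0.005% Tween 20 / Doses: single compound dose of 20 µM, 1% DMSO final / Incubation: 16 min enzyme reaction, ambient temperature / Signal: fluorescence, excitation 544 nm and emission 590 nm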
# PfGluPho inh: PfG6PD enzyme inhibitors, primary screen, biochemical, fluorescence intensity, uHTS; glucose-6-phosphate dehydrogenase-6-phosphogluconolactonase (Plasmodium falciparum 3D7); PfGluPho enzyme, NADPH resazurin-diaphorase fluorescence; inhibition, % at 20 µM; 350,000 compounds, 0.78% hits;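 active = inhibition reaching at least a set limit at 20 µM in the primary screen, cut at about 59% in these data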;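 note: 0% = DMSO wells with substrate and 100% = DMSO wells lacking glucose-6-phosphate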
# L major viab: Leishmania major promastigote growth inhibition, primary screen; Leishmania major promastigotes, resazurin fluorescence viability; inhibition, % at 10 µM; 200,000 compounds, 9% hits;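 note: promastigotes grown with compound for 44 hours at 28 °C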
# * = called active by the depositor; . = no result given. Cut-off read from the data, not from the text of the source, unless noted: active = inhibition above about 50%; inactive = the rest.
SMILES,Diaphorase inh,G6PDH CS,DTT redox prof,Diaph act CS,PfGluPho inh,L major viab
CCNC(=S)NNC(=O)c1cc(-c2cccc(OCC)c2)nc2ccccc12,-2.1,0.9,-1.5,1,1.6,-2.0
CCC(=O)N1CCN(c2nc(-c3ccccc3)c3c(c2C#N)CCCC3)CC1,12.8,3.9,0.2,0.9,-6.3,76.0*
CCCCN(CCCC)S(=O)(=O)c1ccc(NC(=O)c2ccc([N+](=O)[O-])cc2Cl)cc1,18.1,15.7,0.0,0.8,14.9,99.9*
O=C(Nc1nc(-c2ccccn2)cs1)C1CC1,23.2,-23.2,0.4,0.8,5.1,86.2*
Cc1ccc2c(Cl)cc(Cl)c(OCC(=O)Nc3cc(S(=O)(=O)N(C)C)ccc3C)c2n1,32.4,-26.7,0.5,0.7,51.2,68.5*
N#CCCN(Cc1ccccc1)C(=O)Nc1ccc(F)cc1,.,.,.,.,-4.6,.
O=C(C1CCN(S(=O)(=O)c2ccc(Cl)cc2)CC1)N1CCOCC1,-14.5,9.2,0.0,1.1,-9.6,-8.8
CCN1CCN(c2cc(C)c3cc(NC(=S)N4CCN(c5ccc(F)cc5)CC4)ccc3n2)CC1,3.2,-6.4,-1.9,1,14.1,37.9
Clc1ccc(SCCCCn2ccnc2)cc1,10.5,-2.1,-0.1,0.9,-5.8,100.1*
C#CC1(NC(=S)Nc2cccc(OC)c2)CCCCC1,.,.,.,.,25.9,.
c1cncc(CNc2nc(-c3cccnc3)nc3ccccc23)c1,.,.,.,.,-11.2,.
O=C(C1CCCO1)N1CCN(C(c2ccccc2)c2ccccc2)CC1 (stereo not given),6.2,10.1,-2.6,0.9,-2.1,96.4*
COc1ccc(-n2c(C)nnc2SCC(=O)Nc2ccccc2F)cc1,.,.,.,.,29.2,.
COc1ccc(C2=C(Nc3ccc(C)cc3)c3ccccc3C2=O)cc1,10.4,2.5,-0.6,0.9,-2.8,63.9*
O=S(=O)(CCNCCc1ccccc1)NCc1ccccc1,.,.,.,.,-25.9,.
O=C(CNC(=S)NC(=O)c1ccc(Br)o1)c1ccccc1,11.0,0.4,-0.3,0.9,-1.5,-5.1
CCOC(=O)c1c(-c2ccccc2)oc2cc(CN(C)C)c(O)c(CN(C)C)c12,.,.,2.2,.,-6.0,100.1*
CC(NC(=O)CC(c1ccccc1)c1cc(Cl)ccc1O)c1ccccc1 (stereo not given),19.8,2.2,0.6,0.8,13.3,98.2*
CCCCNC(=O)c1ccccc1NC(=O)CN(c1ccccc1)S(=O)(=O)N(C)C,22.7,0.8,-0.6,0.8,-2.5,64.7*
COc1cc(CNCCO)ccc1OC1CCCC1,6.5,0.5,0.0,0.9,-20.7,36.4
CC(O)CNCc1ccc(-c2ccccc2)cc1 (stereo not given),16.8,-2.6,-3.9,0.8,-7.0,89.1*
CN(Cc1ccc(F)cc1)C(=O)CNC(=O)c1ccc2c(c1)OCO2,.,.,.,.,-0.3,.
O=C(CN1CCN(c2ccccc2F)CC1)Nc1ccc2c(c1)CCC2,10.8,-7.2,0.2,0.9,-7.3,63.9*
Cc1ccc(C)c(OCCOCCN2CC(C)OC(C)C2)c1C (stereo not given),-1.9,10.1,0.0,1,-7.2,90.6*
CC(/C=C/c1ccccc1)=N/NC(=O)c1cccc(Br)c1,7.2,8.8,-0.3,0.9,-17.6,71.6*
CSc1nc(=S)c2[nH]c(=S)[nH]c2[nH]1,.,.,.,.,87.8*,.
